Test results from ChEMBL document CHEMBL1145100, “Structure-activity relationship of imidazo[1,2-a]pyridines as ligands for detecting beta-amyloid plaques in the brain” (J Med Chem, 2003).

Molecular target: Amyloid-beta precursor protein (Homo sapiens, UniProt P05067)
Test: Inhibition constant against [125I]-7 (TZDM) binding to Amyloid beta 1-40 aggregates
Outline: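 Abeta40 peptide aggregated at 0.5 mg/mL in pH 7.4 buffer (10 mM sodium phosphate, 1 mM EDTA), 37 °C for 36-42 h with shaking. Competition in 1 mL of 40% EtOH: fibrils 10-50 nM final, radiotracer 0.05 nM, inhibitors 10^-5 to 10^-10 M. Nonspecific binding with 2 µM thioflavin-T. Incubated 3 h at room temperature, then GF/B filtration with 10% ethanol washes and gamma counting. Ki from nonlinear regression.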

Chain of Amyloid-beta precursor protein (P05067 whole entry): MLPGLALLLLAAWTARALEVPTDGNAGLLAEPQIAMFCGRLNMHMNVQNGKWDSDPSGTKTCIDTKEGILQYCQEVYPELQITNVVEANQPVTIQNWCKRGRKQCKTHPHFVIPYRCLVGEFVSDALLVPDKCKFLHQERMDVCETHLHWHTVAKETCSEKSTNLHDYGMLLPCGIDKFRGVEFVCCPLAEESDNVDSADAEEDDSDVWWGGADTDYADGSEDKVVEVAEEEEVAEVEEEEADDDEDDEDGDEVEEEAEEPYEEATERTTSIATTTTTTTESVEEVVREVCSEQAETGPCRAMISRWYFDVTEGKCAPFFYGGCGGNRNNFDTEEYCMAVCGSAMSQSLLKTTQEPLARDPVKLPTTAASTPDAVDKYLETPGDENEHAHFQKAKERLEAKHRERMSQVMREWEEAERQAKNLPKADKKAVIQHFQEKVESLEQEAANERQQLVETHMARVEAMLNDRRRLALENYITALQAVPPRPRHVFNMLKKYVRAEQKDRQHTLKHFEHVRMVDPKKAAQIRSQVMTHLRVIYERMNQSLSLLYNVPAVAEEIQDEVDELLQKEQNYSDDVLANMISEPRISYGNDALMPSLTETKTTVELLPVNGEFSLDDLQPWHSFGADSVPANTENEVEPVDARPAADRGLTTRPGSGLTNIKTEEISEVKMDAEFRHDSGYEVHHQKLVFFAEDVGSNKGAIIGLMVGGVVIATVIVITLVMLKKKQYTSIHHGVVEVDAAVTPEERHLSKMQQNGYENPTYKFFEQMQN

SMILES: CN(C)c1ccc(-c2cn3ccccc3n2)cc1
- Ki: > 2000 nM
